Source: PubChem (Sanford-Burnham Center for Chemical Genomics)
STEP block – STEP (human) phosphatase inhibition. P54829. recombinant STEP, OMFP fluorogenic substrate, fluorescence. inhibition, % at 20 µM. 360,000 tested, 0.25% active. AID 588621;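 active means inhibition at 20 µM, scaled per plate between control wells, above about 37%, limit read from the data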;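 further: 0% = DMSO with enzyme and substrate and 100% = substrate only without enzyme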
Target sequence (P54829 whole entry, looked up): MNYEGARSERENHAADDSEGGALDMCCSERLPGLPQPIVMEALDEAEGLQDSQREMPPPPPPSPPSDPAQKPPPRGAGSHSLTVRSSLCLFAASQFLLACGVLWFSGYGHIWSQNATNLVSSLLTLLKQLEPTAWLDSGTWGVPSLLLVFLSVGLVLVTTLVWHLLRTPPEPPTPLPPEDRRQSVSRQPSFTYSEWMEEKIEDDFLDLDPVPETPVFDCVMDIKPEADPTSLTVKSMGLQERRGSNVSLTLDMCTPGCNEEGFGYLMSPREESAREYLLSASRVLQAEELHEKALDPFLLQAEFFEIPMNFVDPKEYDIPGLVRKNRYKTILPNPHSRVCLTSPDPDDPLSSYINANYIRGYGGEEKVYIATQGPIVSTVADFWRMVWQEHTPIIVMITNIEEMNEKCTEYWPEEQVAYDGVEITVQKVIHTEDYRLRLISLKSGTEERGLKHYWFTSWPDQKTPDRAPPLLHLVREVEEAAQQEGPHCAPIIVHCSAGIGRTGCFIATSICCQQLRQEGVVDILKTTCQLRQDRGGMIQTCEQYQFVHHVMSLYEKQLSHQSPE
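material = STEP tyrosine phosphatase | reagent = fluorogenic phosphatase substrate OMFP at 25 µM final | doses = single compound dose of 20 µM, 1% DMSO final | schedule = 20 min reaction, room temperature, in the dark | measured by = fluorescence, 480/540 nm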
SUMO1-SIM PPI – modulators of human SUMO1-mediated protein-protein interactions; P63165; SUMO1 binding to a labelled peptide, TR-FRET, 1 h; inhibition, % at 20 µM; 360,000 tested, 0.33% active; AID 602429; in the data active means inhibition above about 37%
Target sequence (P63165 whole entry, looked up): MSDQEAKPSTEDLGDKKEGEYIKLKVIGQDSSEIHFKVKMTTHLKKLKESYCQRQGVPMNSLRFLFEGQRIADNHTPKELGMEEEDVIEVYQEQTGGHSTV
DNMT1 inh – inhibitors of human DNMT1. P26358. 360,000 tested, 0.83% active. inhibition (reported as % activation of signal), % at 10 µM. DNMT1 molecular beacon, Hinp1I cleavage, fluorescence; in the data active means inhibition above about 50%
LMPTP block – LMPTP (human) inhibition; inhibition, % at 20 µM; P24666; recombinant LMPTP-A, OMFP fluorogenic substrate, fluorescence intensity; 360,000 tested, 0.22% active;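 active means compounds that cut the enzyme signal by at least half of the control window in the single-dose screen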;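 further: plate controls were DMSO wells with enzyme plus substrate for no effect and substrate without enzyme for full effect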
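Material: LMPTP-A; amount: 0.625 nM enzyme; doses: single 20 µM dose; times: reaction 50 min, room temperature, dark; technique: fluorescence intensity of OMFP turnover product; benchmarks: no-enzyme and uninhibited controls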
Scp-1 inhibitor – Scp-1 (human) phosphatase inhibition; Q9GZU7; Recombinant Scp1, phosphopeptide, malachite green phosphate absorbance; inhibition, % at 20 µM; 340,000 tested, 0.88% active; AID 493091;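 active means inhibition above about 50% at 20 µM, limit read from the data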;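 further: plate controls were DMSO wells with enzyme for no effect and wells lacking enzyme for full effect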
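Incubation: 45 min enzyme reaction at room temperature / System: truncated SCP-1 phosphatase (76-261aa) / Reagent: Phospho 17-mer peptide substrate / Buffer or medium: Acidic Tris acetate buffer with magnesium and detergent / Signal: absorbance at 630 nm / Doses: one concentration, 20 µM, with 1.0% DMSO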
Scp1 confirm – Scp-1 (human) inhibition, single-dose confirmed. shares compounds with Scp-1 inhibitor. recombinant SCP-1 catalytic domain, phosphate release, malachite green absorbance. inhibition, % at 20 µM. 2,500 tested, 61% active. AID 540281;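 further: plate controls were DMSO with enzyme for no effect and buffer wells lacking enzyme for full effect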
Scp-1 MG ctr – counter-screen for Scp-1 inhibitors: colorimetric interference; Colorimetric interference counterscreen, malachite green absorbance 630 nm; shares compounds with Scp-1 inhibitor; apparent inhibition (interference), % at 20 µM; 2,500 tested, under 10 active;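 further: compounds added after enzyme reaction finished so only phosphate colour detection is probed; plate controls were DMSO wells with completed Scp-1 reaction for no effect and substrate wells lacking enzyme for full effect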
Scp-1 Tm shift – binds human Scp-1, shifting its melting temperature; thermal shift relative to vanadate control, % at 40 µM; shares compounds with Scp-1 inhibitor; Recombinant SCP1, Sypro Orange thermal shift Tm; AID 540329; 1,500 tested, 25% active;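 active means substances whose mean melting-temperature shift, as a percentage of the reference inhibitor's shift, reaches about 5.3%, limit read from the data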;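 further: 0% = Tm of DMSO wells and 100% = Tm with sodium orthovanadate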
DNMT1 confirm – DNMT1 inhibition confirmation, single concentration | shares compounds with DNMT1 inh | DNMT1 molecular beacon HinP1I cleavage, fluorescence | inhibition, % at 10 µM | 2,300 tested, 8% active | AID 602385;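 active means average inhibition of at least 30% in the single-concentration confirmation test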
DNMT1 interf – counter-screen for DNMT1 inhibitors: spectral interference. AID 602387. 2,300 tested, 1% active. shares compounds with DNMT1 inh. activation (fluorescence interference), % at 10 µM. DNMT1 molecular beacon spectral interference counterscreen, fluorescence 485/520;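 active means activation of at least 30% at 10 µM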;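 further: DNMT1 catalytic domain with a HinP1I cleavage step and a FAM/dabcyl DNA beacon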
STEP inh conf – confirmation of human STEP phosphatase inhibitors | shares compounds with STEP block | recombinant STEP, OMFP fluorogenic substrate, fluorescence | inhibition, % at 20 µM | 520 tested, 32% active; call rule not given here;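 further: 0% = enzyme with substrate plus DMSO and 100% = substrate without enzyme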
Numbers without * were called inactive; x = no result shown. Sampled rows, rich in hits. Any-hit rate of the full collection: about 1.7%.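 How the source made its calls, unless noted: active means inhibition of at least 30% at 20 µM; inactive means the rest.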

SMILES | STEP block | SUMO1-SIM PPI | DNMT1 inh | LMPTP block | Scp-1 inhibitor | Scp1 confirm | Scp-1 MG ctr | Scp-1 Tm shift | STEP inh conf | others
CC(=O)Nc1c(Cl)cc(Cl)c2c1Cc1cc(Cl)ccc1-2 | -2 | 0 | 5 | -2 | -8 | x | x | x | x
COc1ccc(Cn2c(-c3ccco3)nc3oc4cc(OC)ccc4c(=O)c3c2=O)cc1 | 9 | 16 | 61* | 33 | 79* | 68* | -10 | -2 | x | DNMT1 confirm=15;DNMT1 interf=-6
CCNc1nc(NCC)n2c(SCC(=O)Nc3ccccc3)nnc2n1 | -2 | 3 | 0 | -1 | -9 | x | x | x | x
O=C(O)CC/C(=N\Nc1ccc(S(=O)(=O)N2CCCC2)cc1[N+](=O)[O-])c1cccs1 | 97* | -25 | -6 | 6 | 63* | 57* | -4 | 16* | 83*
CC(SCc1nc2sc3c(c2c(=O)[nH]1)CCCC3)C(=O)Nc1ccccn1 (centres undefined) | 0 | 2 | 3 | 1 | -2 | x | x | x | x
C=CCNC(=S)NS(=O)(=O)c1cccs1 | -1 | 0 | 3 | 0 | -4 | x | x | x | x
O=C(N/N=C/C=C/c1ccc([N+](=O)[O-])cc1)c1cccs1 | 96* | -4 | 97* | 87* | 101* | 91* | -6 | 6.4* | -5 | DNMT1 confirm=11;DNMT1 interf=1
COc1ccccc1CNC(=O)CN(C)S(=O)(=O)c1ccc2c(c1)n(C)c(=O)c(=O)n2C | 1 | 3 | 2 | -2 | -7 | -3 | -3 | x | x
O=C(/C=C/c1ccccc1Cl)Nc1ccc2c(c1)C(=O)NC2=O | 95* | 37 | 65* | 71* | 101* | 85* | -11 | 6.8* | 19 | DNMT1 confirm=6;DNMT1 interf=3
CCCCCn1c(N)c(-c2nc3ccccc3o2)c2c([N+](=O)[O-])nn(C)c(=O)c21 | 97* | 4 | 92* | 83* | 99* | 73* | 1 | 5.4* | 40* | DNMT1 confirm=0;DNMT1 interf=0
O=C(Nc1cc([N+](=O)[O-])ccc1O)c1cccc(C(=O)Nc2cc([N+](=O)[O-])ccc2O)c1 | 99* | 56* | -3 | 97* | 98* | 96* | -3 | 16* | 59*
Cn1c(=O)cc(OCC(=O)NCCC2=CCCCC2)c2ccccc21 | -1 | 1 | 1 | -1 | -3 | -8 | -10 | x | x
CN(C)c1cc(-c2ccc(Cl)c(Cl)c2)oc(=O)c1Cl | 96* | 26 | 62* | 60* | 107* | 81* | -18 | 3 | 13 | DNMT1 confirm=0;DNMT1 interf=-2
COc1ccc(CN2C[C@@H](CO)O[C@@H](n3cnc4c(N5CCN(c6ccccc6)CC5)ncnc43)C2)cc1 | -1 | 2 | -11 | 1 | x | x | x | x | x
C/C(CC(=O)NC12CC3CC(CC(C3)C1)C2)=N\NC(=O)c1ccc(F)cc1 | 2 | 5 | 0 | -2 | -5 | x | x | x | x
NC(=S)Nc1cccc2cccnc12 | 2 | -2 | 0 | -1 | 7 | x | x | x | x
Cc1cc(C(=O)N/N=C/c2ccc(-c3ccc([N+](=O)[O-])cc3Cl)o2)n[nH]1 | 94* | 68* | -4 | 69* | 56* | 68* | -21 | 8.7* | 34*
CCOc1cccc2cc(C(=O)NCc3cccnc3)c(=O)oc12 | -5 | -21 | 4 | -2 | -2 | x | x | x | x
O=C(N/N=C/c1ccc(OCc2ccccc2)cc1)c1ccncc1 | -2 | -10 | 2 | 2 | -7 | x | x | x | x
O=C(Nc1cccc(-c2nc3ncccc3o2)c1)c1sc2cc(Cl)ccc2c1Cl | 90* | 4 | 16 | 51* | 95* | 57* | -12 | -12 | 0
CCCN(C(=O)c1cn(C)c(=O)c2ccccc12)c1ccccc1C | -3 | 8 | -1 | 0 | -19 | x | x | x | x
OCCN=c1cc(-c2ccccc2)oc2ccc(Cl)cc12 | -2 | -14 | 10 | -1 | -6 | x | x | x | x
CCCOc1ccc(C(=O)CCC(=O)OCC(=O)N(CC)c2c(N)n(Cc3ccccc3)c(=O)[nH]c2=O)cc1 | 2 | -1 | -1 | 0 | -5 | x | x | x | x
O=[N+]([O-])c1ccc(NS(=O)(=O)c2ccc(Cl)c(Cl)c2)cc1 | -1 | -9 | -1 | 2 | x | x | x | x | x
O=C(N/N=C/c1ccc(Br)s1)c1cccc([N+](=O)[O-])c1 | 94* | 31 | 71* | 91* | 99* | 76* | -14 | 1 | 56* | DNMT1 confirm=1;DNMT1 interf=0
SMILES | STEP block | SUMO1-SIM PPI | DNMT1 inh | LMPTP block | Scp-1 inhibitor | Scp1 confirm | Scp-1 MG ctr | Scp-1 Tm shift | STEP inh conf | others
O=C(O)CSc1ncnc2c1sc1nc(-c3ccccc3)c3c(c12)CCC3 | 48* | 31 | -1 | 2 | 78* | 53* | -11 | -9 | 34
COc1ccc(NC(=O)NNC(=O)c2ccc(-c3ccccc3)cc2)cc1 | 40* | 15 | 48 | 29 | 88* | 46* | -14 | -15 | 21
COc1ccc(-n2nc(C(=O)NCC(=O)Nc3ccccn3)c3ccccc3c2=O)cc1Cl | 48* | 4 | 16 | 15 | 63* | 43* | -9 | -5 | 32*
COc1cc(/C=C2/SC(=S)N(CCC(=O)Nc3ccc(C(=O)O)cc3)C2=O)cc(OC)c1OC | 42* | -25 | -1 | 14 | 68* | 63* | -10 | 25* | -1
O=C(COc1cccc(C(F)(F)F)c1)Nc1ccc(S(=O)(=O)N2CCCCC2)cc1 | 2 | 5 | -22 | 4 | -3 | x | x | x | x
COC(=O)C1(CC2CC(c3ccncc3)=NO2)CCN(C(=O)OC(C)(C)C)CC1 (centres undefined) | 1 | -3 | 1 | -2 | -11 | x | x | x | x
O=C(COc1ccc(/C=N/NC(=O)c2ccc(O)cc2)cc1)Nc1cccc([N+](=O)[O-])c1 | 74* | 6 | 18 | 59* | 96* | 61* | -20 | 13* | 94*
Cc1c(Cl)cccc1N1C(=O)CC(NNC(=O)c2ccc3c(c2)OCO3)C1=O (centres undefined) | -5 | -1 | -2 | -1 | -5 | x | x | x | x
COc1ccccc1-c1cnc(C(O)c2ccc(Cl)c(Cl)c2)[nH]1 (centres undefined) | -1 | -1 | -2 | 1 | x | x | x | x | x
CC(C)Cn1c(N)c(C(=O)COC(=O)c2cc(-c3ccccc3)nc3ccccc23)c(=O)n(C)c1=O | 0 | -29 | -16 | 5 | 4 | x | x | x | x
